Measurements as given in ChEMBL document CHEMBL4321838, “Drug Design Targeting T-Cell Factor-Driven Epithelial-Mesenchymal Transition as a Therapeutic Strategy for Colorectal Cancer” (J Med Chem, 2019).
≈ marks a conversion by molar mass, not a printed value. Calls of active or inactive are those of the source.

What was measured:
[1] = Tmax in CD-1 mouse at 50 mg/kg, ip by LC-MS/MS analysis; assay type: ADME, organism-based; conditions: in vivo
Summary of the method: (§1)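 Female CD-1 mice, single IP injection at 50 mg/kg in 100% DMSO. Sampling from 0.25 to 24 h, three mice per time point (21 per compound). Heparinised blood was spun to plasma, mixed 1:1 with acidified acetonitrile (0.1% formic acid or 0.1% TFA depending on compound), centrifuged, then measured by LC-MS/MS.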

[2] = Cmax in CD-1 mouse at 50 mg/kg, ip by LC-MS/MS analysis; assay type: ADME, organism-based; parameters: dose 50 mg/kg, route intraperitoneal; conditions: in vivo; summary of the method: as §1
SW-620 [3] = assay: Cytotoxicity against human SW620 organoids assessed as growth inhibition at 10 uM after 72 hrs by brightfield imaging of organoid volume
Mus musculus = assay: Apparent volume of drug distribution in CD-1 mouse at 50 mg/kg, ip by LC-MS/MS analysis; assay type: ADME, organism-based; conditions: in vivo; summary of the method: as §1
[4] = Clearance in CD-1 mouse at 50 mg/kg, ip by LC-MS/MS analysis; assay type: ADME, organism-based; conditions: in vivo; summary of the method: as §1
[5] = biological target: T1, DNA topoisomerase 2-alpha (Homo sapiens, UniProt P11388); assay: Inhibition of topoisomerase 2alpha in human SW620 organoids transfected with EcadPro-RFP reporter assessed as reversion of epithelial-mesenchymal transition by measuring increase in E-cadherin expression up to 40 uM after 72 hrs by Hoechst 33342 staining based mCherryRFP reporter gene assay
T1 sequence (P11388 whole entry): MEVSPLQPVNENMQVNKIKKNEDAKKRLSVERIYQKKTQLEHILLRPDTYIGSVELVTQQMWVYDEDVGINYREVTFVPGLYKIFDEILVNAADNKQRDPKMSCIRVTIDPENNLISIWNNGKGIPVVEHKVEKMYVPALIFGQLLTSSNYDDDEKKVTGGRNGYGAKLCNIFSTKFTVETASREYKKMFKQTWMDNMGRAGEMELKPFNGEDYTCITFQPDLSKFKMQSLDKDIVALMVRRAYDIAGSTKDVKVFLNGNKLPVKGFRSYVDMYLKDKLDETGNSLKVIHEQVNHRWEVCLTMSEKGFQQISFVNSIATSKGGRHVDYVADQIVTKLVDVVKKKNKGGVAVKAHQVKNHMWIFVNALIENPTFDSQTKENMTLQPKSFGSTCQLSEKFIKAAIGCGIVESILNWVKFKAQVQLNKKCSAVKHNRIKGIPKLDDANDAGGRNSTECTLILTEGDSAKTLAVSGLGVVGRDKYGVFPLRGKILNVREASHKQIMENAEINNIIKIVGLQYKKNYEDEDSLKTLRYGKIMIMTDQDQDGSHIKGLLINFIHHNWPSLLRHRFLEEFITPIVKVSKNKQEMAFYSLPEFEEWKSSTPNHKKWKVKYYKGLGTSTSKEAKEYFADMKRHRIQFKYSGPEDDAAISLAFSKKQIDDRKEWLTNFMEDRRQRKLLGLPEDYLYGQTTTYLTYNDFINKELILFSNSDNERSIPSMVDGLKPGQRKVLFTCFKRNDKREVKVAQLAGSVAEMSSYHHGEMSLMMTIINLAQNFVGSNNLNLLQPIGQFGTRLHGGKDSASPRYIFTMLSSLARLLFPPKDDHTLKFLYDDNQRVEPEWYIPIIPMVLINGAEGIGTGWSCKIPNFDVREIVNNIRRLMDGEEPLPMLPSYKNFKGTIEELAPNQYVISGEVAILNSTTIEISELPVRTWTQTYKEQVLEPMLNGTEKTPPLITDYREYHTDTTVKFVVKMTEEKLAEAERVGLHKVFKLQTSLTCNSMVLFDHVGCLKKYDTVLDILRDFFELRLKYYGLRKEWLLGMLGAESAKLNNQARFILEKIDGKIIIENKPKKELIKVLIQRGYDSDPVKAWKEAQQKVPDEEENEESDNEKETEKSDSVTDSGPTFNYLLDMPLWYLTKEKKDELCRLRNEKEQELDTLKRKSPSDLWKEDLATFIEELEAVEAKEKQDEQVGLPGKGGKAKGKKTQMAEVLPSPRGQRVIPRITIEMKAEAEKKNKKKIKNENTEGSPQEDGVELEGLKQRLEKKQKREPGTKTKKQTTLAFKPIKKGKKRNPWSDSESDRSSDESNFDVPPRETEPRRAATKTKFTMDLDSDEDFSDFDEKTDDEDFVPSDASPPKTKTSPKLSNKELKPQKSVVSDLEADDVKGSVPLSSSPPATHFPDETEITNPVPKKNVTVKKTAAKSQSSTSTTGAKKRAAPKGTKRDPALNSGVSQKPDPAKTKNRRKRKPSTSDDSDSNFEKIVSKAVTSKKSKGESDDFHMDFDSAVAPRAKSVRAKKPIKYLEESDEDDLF
Summary of the method: (§2)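 SW620 cells stably carrying VimPro-GFP or EcadPro-mCherry (puromycin selected) grown as organoids and dosed 72 h. Stained with 16 μM Hoechst 33342 for 1 h and imaged as 15 z-layers, 26.5 μm apart. Nuclei segmented and GFP- or mCherry-positive cells counted above background thresholds. Percent positive cells normalised to DMSO.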

SW-620 [6] = assay: Induction of apoptosis in human SW620 organoids assessed as increase in cleaved caspase 3/7 level at 40 uM after 72 hrs by caspase-glo 3/7 luminescence assay relative to control; assay type: functional
Summary of the method: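 SW620 cells, 2,000 per well in 384-well ultra-low attachment plates with 2% Matrigel, grown 72 h into organoids, then dosed 72 h. Caspase-Glo 3/7 reagent added 1:1 and shaken 30 min; luminescence read. Staurosporine served as positive control and 0.4% DMSO as negative control.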

SW-620 [7] = assay: Antiinvasive activity in human SW620 organoids transduced with NucLight-Red virus assessed as inhibition of cell invasion at 10 uM incubated for 72 hrs and measured after 72 hrs by matrigel based fluorescence analysis; assay type: functional
Summary of the method: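 NucLight-Red-labelled SW620 organoids treated 72 h at 10 μM in 0.1% DMSO, then dissociated. 5,000 live cells per well seeded in 50% Matrigel in the upper chamber of a migration plate, 0.5% FBS above and 20% FBS below. Invading cells tracked by bottom-side fluorescence over days, six replicates per condition.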

[8] = Aqueous solubility of compound in PBS at 1 mg after 18 hrs by UV based analysis; assay type: physicochemical
Summary of the method: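 Undissolved material removed by centrifugation at 5,000g for 45 min. UV absorption compared with a fully saturated 1-propanol solution; solubility derived by linear regression.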

[9] = Metabolic stability in CD-1 mouse inactive microsomes incubated for 1 hr by LC-MS/MS analysis; assay type: ADME, Microsome
SW-620 [10] = assay: Cytotoxicity against human SW620 organoids assessed as cell death with loss of membrane integrity after 72 hrs by CellTox Green assay; assay type: functional, cell-based; conditions: SW-620, 72 h
Summary of the method: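 SW620 tumor organoids exposed 72 h to inhibitor over 0–40 μM together with CellTox Green Express (0.5X). Whole-well mean fluorescence imaged (ex 488, em 500–550 nm). Normalised to lysis buffer as 0% viability and 0.4% DMSO as 100% viability.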

[11] = Metabolic stability in CD-1 mouse active microsomes assessed as CYP450-mediated oxidative phase 1 metabolite formation measured up to 60 mins by LC-MS/MS analysis; assay type: ADME; conditions: 1 h
SW-620 [12] = assay: Induction of early stage cell death in human SW620 organoids transfected with EcadPro-RFP reporter assessed as loss of RFP reporter activity at 40 uM at after 72 hrs by Hoechst 33342 staining based mCherryRFP reporter gene assay; conditions: sw-620, 72 h
SW-620 [13] = assay: Anticlonogenic activity against human SW620 cells assessed as loss of cancer stem cell stemness by measuring inhibition of colony formation at 10 uM incubated for 24 hrs followed by replating and measured after 7 days by clonogenic assay; assay type: functional, cell-based
[14] = biological target: T1, DNA topoisomerase 2-alpha; assay: Inhibition of topoisomerase 2alpha in human SW620 organoids transfected with VimPro-GFP reporter assessed as reversion of epithelial-mesenchymal transition by measuring reduction in vimentin expression up to 40 uM after 72 hrs by Hoechst 33342 staining based GFP reporter gene assay; summary of the method: as §2
[15] = Drug metabolism in CD-1 mouse active microsomes assessed as CYP450-mediated oxidative phase 1 metabolite formation by LC-MS/MS analysis
[16] = Half life of terminal disposition phase in CD-1 mouse at 50 mg/kg, ip by LC-MS/MS analysis; assay type: ADME, organism-based; conditions: in vivo, read-out: t1/2lambda (converted); summary of the method: as §1
[17] = AUC(0 to t) in CD-1 mouse at 50 mg/kg, ip by LC-MS/MS analysis; assay type: ADME, organism-based; conditions: in vivo; summary of the method: as §1
[18] = Half life in CD-1 mouse microsomes measured up to 1 hr by LC-MS analysis; assay type: ADME, Microsome
Summary of the method: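 Female CD-1 mouse liver microsomes (0.5 mg/mL), substrate 1 μg/mL and 1.5 mM NADPH in 0.1 M phosphate buffer pH 7.4 at 37 °C. Samples taken from 0 to 60 min and quenched with an equal volume of acetonitrile. Parent compound remaining measured by LC-MS/MS without internal standard.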

[19] = biological target: T1, DNA topoisomerase 2-alpha; assay: Inhibition of human topoisomerase 2alpha mediated decatenation at 30 uM using kDNA as susbtrate preincubated for 20 mins followed by substrate and ATP addition and measured after 1 hr by ethidium bromide staining based gel electrophoresis method relative to control
Summary of the method: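 Human TOP2A (3 U) preincubated 20 min at 37 °C with compound at 30 μM in 1.2% DMSO. Reaction started with 2 mM ATP and 35 ng kDNA and run 1 h at 37 °C. Products resolved on 0.8% agarose in TBE with 0.2 μg/mL ethidium bromide; decatenated bands compared with vehicle.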

[20] = biological target: T1, DNA topoisomerase 2-alpha; assay: Inhibition of topoisomerase 2alpha dependent TCF transcription in human SW620 organoids transduced with TOPflash luminescent reporter after 72 hrs by luciferase based TOPFlash reporter gene assay
Summary of the method: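 SW620 cells stably carrying pCDH-TOPflash-luc grown as organoids: 5,000 cells per U-bottom well in phenol red-free RPMI with 5% FBS and 2% Matrigel, 72 h. Inhibitor then applied 72 h. One-Glo luciferase and CellTiter-Glo 3D added 1:1. Luciferase signal normalised to viability, then to DMSO controls.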

O=C(CCN1CCOCC1)Nc1ccc2c(-c3cc(F)ccc3O)ccnc2c1O
Tmax [1]: 15 min
Cmax [2]: 10900 ng/mL
growth inhibition (GI) (SW-620 [3]): Active
Vz (Mus musculus): 34 L/kg
CL/F [4]: 62.2 mL/min/kg
inhibition [5]: Active
fold change (FC) (SW-620 [6]): 9
inhibition (SW-620 [7]): Active
solubility thermodynamic at 18 h [8]: 1520 µg/mL (≈ 3.69 mM)
Stability [9]: Stable
EC50 (SW-620 [10]): 16 µM
Drug metabolism [11]: Metabolite_Detected
Activity (SW-620 [12]): Active
inhibition (SW-620 [13]): Active
inhibition [14]: Active
Drug metabolism [15]: Metabolite_Notdetected
half-life [16]: 379 min
AUC(0-t) [17]: 13000 ng·h/mL
t1/2 [18]: 8.53 min
inhibition [19]: 90%
IC50 [20]: 0.7 µM
